HSF-1 act – increases HSF-1 driven luciferase reporter signal; NIH3T3-HGL HSF-1 luciferase reporter, MG132, 8 h; 100% = twice DMSO control signal; activation, % at 9 µM; hit rate 1.7% among 300,000; AID 504408;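 active means mean replicate activation of at least 50% with a set share of replicates each reaching 50%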
HSF1 inh – HSF1 inhibition; NIH3T3-HGL HSE-luciferase, MG132-induced, luminescence 8 h; hits give low values; activity change, negative = inhibition, % at 7.5 µM (by protocol); hit rate 0.77% among 300,000;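 active means more than half of replicate wells show activity change below -50%, luminescence cut by over half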;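 further: luciferase reports HSF-1 transcriptional activity via heat shock element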
PHOSPHO1 inh – inhibitors of human PHOSPHO1 phosphatase; Q8TCT1; recombinant PHOSPHO1, absorbance phosphatase assay; inhibition, % at 13.3 µM; hit rate 1.1% among 290,000; in the data active means inhibition above about 60%
Target sequence (Q8TCT1 whole entry, looked up): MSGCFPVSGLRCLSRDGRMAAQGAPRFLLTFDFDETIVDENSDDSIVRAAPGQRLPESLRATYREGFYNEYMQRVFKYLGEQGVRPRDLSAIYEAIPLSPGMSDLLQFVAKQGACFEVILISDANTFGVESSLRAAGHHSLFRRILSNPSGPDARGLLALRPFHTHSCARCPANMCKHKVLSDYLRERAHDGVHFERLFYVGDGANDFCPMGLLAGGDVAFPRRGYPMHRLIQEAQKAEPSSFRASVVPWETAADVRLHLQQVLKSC
CHT PAM – allosterically activates the human high affinity choline transporter; Q9GZV3; CHT-expressing cells, membrane potential dye, choline EC20; hits give high values; LV-AA mutant CHT in HEK293 cells; B-score at 10 µM; hit rate 0.49% among 310,000; AID 488977;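 active means initial fluorescence not abnormally high and integrated response B-score, plate-corrected, over 3 SD above library mean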
Hep lipid drop – hepatic lipid droplet formation modulation; AML12 mouse hepatocytes, oleate lipid droplets, BODIPY imaging; inhibition, % at 6.5 µM; hit rate 0.4% among 240,000;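 active means lipid droplet intensity inhibited by at least 50%, with more than 500 cells counted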
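System: AML12 hepatocytes (mouse). Probe or stimulus: oleic acid at 100 µM to induce lipid droplet formation. Times: overnight treatment with compound plus oleate. Detection: Image-based BODIPY and DAPI two-channel analysis. Evaluation: percent inhibition of filter-corrected integrated lipid droplet intensity per well.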
CHT block – inhibits the human high affinity choline transporter; Q9GZV3; CHT-expressing cells, membrane potential dye, choline response; hits give low values; B-score at 10 µM; hit rate 0.86% among 310,000; AID 488975;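 active means B-score over 3 SD under the library average, and starting fluorescence ratio not unusually high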;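 further: choline stimulus applied at its EC90 after an EC20 pre-addition; B-score computed on integrated fluorescence ratio after choline addition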
CHT activ conf – human CHT activation, confirmatory screen. shares compounds with CHT PAM. CHT-expressing cells, membrane potential dye fluorescence (FDSS); % of choline EC20–EC90 response window; HEK293 expressing CHT LV-AA mutant; choline added at its EC20. activation, % at 10 µM. hit rate 91% among 2,500. AID 504833;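 active means primary screen active, with duplicate mean activation above negative control mean plus 3 SD, cut at about 11% in these data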
HEK293 MP dye – counter-screen for CHT activators: effect in parental HEK293 cells. shares compounds with CHT PAM. membrane potential dye fluorescence (FDSS); measured after EC20 choline addition. ratio readout change at 10 µM, hits read low. hit rate 62% among 2,500. AID 623908;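 active means duplicate-averaged ratio beyond 3 SD from buffer wells, up or down, though filed actives are nearly all decreases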
Large screens that a line does not name were inactive (follow-up assays come after a bar, where shown). The list is not random: actives were taken first. Their share in the collection is about 4.9%.

O=C(COC(=O)C1CCN(c2ccc(C(F)(F)F)cn2)CC1)NC1CCCCC1	none (no result: PHOSPHO1 inh, Hep lipid drop) | CHT activ conf inactive | HEK293 MP dye inactive
O=C(c1ccccc1-c1nc2ccccc2[nH]1)N1CCOCC1	none
C[n+]1c2n(c3ccccc31)N=C(c1ccc(-c3ccccc3)cc1)CS2	CHT PAM 7.9 | CHT activ conf 40 | HEK293 MP dye -35
NC(N)=NC(=O)c1nc(Cl)c(N2CCCCCC2)nc1N	none (no result: HSF-1 act, HSF1 inh, PHOSPHO1 inh, Hep lipid drop) | CHT activ conf 41.9 | HEK293 MP dye -21.9
Oc1ccc(F)c2cccnc12	none
Cc1cccc(NC(=S)N=Nc2c(O)[nH]c3ccccc23)c1	HSF-1 act 90, CHT PAM 9.5 | CHT activ conf inactive | HEK293 MP dye inactive
O=C(Nc1ccccc1-c1nnc(SCc2ccc(Cl)cc2Cl)o1)c1ccccc1	none
CC1CCC(NC(=O)CCCn2sc3ccccc3c2=O)CC1 (configuration not stated)	CHT PAM 8.7 | CHT activ conf 27 | HEK293 MP dye inactive
CCN(CC)CCNC(=S)Nc1ccc2nc(N3CCN(C)CC3)cc(C)c2c1	none | CHT activ conf 45 | HEK293 MP dye -24
CCN1CCN(c2cc(C)c3cc(NC(=S)NCc4cccs4)ccc3n2)CC1	none | CHT activ conf 21 | HEK293 MP dye -41
O=C(CN1CCN(CC(=O)Nc2ccc(-c3ccccc3)cc2)CC1)Nc1ccc(F)cc1	none
CC(C)c1ccc(OCC(=O)NNC(=S)NC(=O)c2cccs2)c(Br)c1	none
COc1cccc(C(=O)Nc2cc(C)nn2-c2ccccc2)c1OC	none
CCc1cc(C(=O)NC2CCCc3c2cnn3-c2cccc(C)c2C)n(C)n1 (configuration not stated)	none
COc1ccc(CC2(C)OC(c3ccc(C)c([N+](=O)[O-])c3)=NN2C(C)=O)cc1 (configuration not stated)	none | CHT activ conf 27 | HEK293 MP dye inactive
CN(Cc1ccc(F)cc1)C(=O)c1ccc2c(c1)NC(=O)CS2	none
CCN(CC)S(=O)(=O)c1cc(NC(=O)CNc2cccc(S(=O)(=O)N3CCCC3)c2)ccc1C	none (no result: PHOSPHO1 inh, Hep lipid drop)
CC1=CC(C)(C)N2C(=O)C3(C(C#N)=C(N)OC4=C3C(=O)CC(C)(C)C4)c3cc(C)cc1c32 (configuration not stated)	none
Cc1cc(N2CCCC2)nc2ccccc12	none | CHT activ conf 48 | HEK293 MP dye -58
Cc1cc(NC(=O)CSc2ccc3nnc(-c4cccs4)n3n2)no1	CHT PAM 9.9 (no result: Hep lipid drop) | CHT activ conf 22 | HEK293 MP dye -33
Cc1ccccc1OCC(=O)NS(=O)(=O)c1ccc(Cl)cc1	none
O=C(COC(=O)/C=C/c1ccc(Cl)cc1)NCCC1=CCCCC1	none
Cc1nn(C)c(Oc2cccc(Cl)c2)c1C(=O)Nc1ccc(F)cc1F	none (no result: Hep lipid drop) | CHT activ conf 30 | HEK293 MP dye inactive
COc1cc(C(=O)c2cocc2C(=O)c2ccc3c(c2)OCO3)cc(OC)c1OC	CHT PAM 11.2 | CHT activ conf 25.7 | HEK293 MP dye inactive
Cc1cc2nc(CCN(Cc3cccnc3)C(=S)Nc3ccc(F)cc3)[nH]c2cc1C	none (no result: Hep lipid drop)
Clc1c2c(nc3ccccc13)CCC2	none
Cc1ccnc(NC(=O)CCC2CCCCC2)c1	none | CHT activ conf 27 | HEK293 MP dye inactive
Cc1cc(C)c(-n2c(O)c(C=NCCN3CCOCC3)c(=O)[nH]c2=O)c(C)c1	CHT PAM 9.8 (no result: Hep lipid drop) | CHT activ conf 17 | HEK293 MP dye inactive
CC(=O)c1ccc(NC(=O)Nc2ccncc2)cc1	none | CHT activ conf 34 | HEK293 MP dye -38
CCOc1ccc(NC(=O)C23CC4CC(C2)CC(c2ccccc2)(C4)C3)cc1	none (no result: Hep lipid drop)
C#CC[N+](C)(C)CC#Cc1ccc(C)cc1	none
FC(F)(F)COc1nc(OCC(F)(F)F)nc(N2CCN(c3ccccc3)CC2)n1	CHT PAM 7.13 (no result: HSF-1 act, HSF1 inh, Hep lipid drop) | CHT activ conf 31.3 | HEK293 MP dye inactive
O=C(NCCCc1ccccc1)c1ccc(CS(=O)Cc2ccc(Cl)cc2)o1 (configuration not stated)	none
CCCC(C)NC(=O)COC(=O)c1ccc2c(c1)C(=O)N(Cc1ccco1)C2=O (configuration not stated)	none
CC(=O)c1ccc(NC(=O)CSc2ccc3nnc(-c4ccccn4)n3n2)cc1	none | CHT activ conf 49 | HEK293 MP dye -46
O=C(NCc1ccc(Cl)cc1)C(=O)NCC(c1ccco1)N1CCOCC1 (configuration not stated)	none
CCN(CC)CCCNc1nc2ccccc2[nH]1	CHT PAM 7.8 | CHT activ conf 35 | HEK293 MP dye -34
Cn1c(=O)n(C)c2cc([N+](=O)[O-])c(N3CCN(CCO)CC3)cc21	CHT PAM 9.3 | CHT activ conf 53 | HEK293 MP dye -70
CC(=O)c1cc(C#N)c(NCCCN(C)C)nc1C	none | CHT activ conf 54 | HEK293 MP dye -32
Cc1cc(N2CCOCC2)nc2ccc(NC(=S)NCCN(C)C)cc12	none | CHT activ conf 45 | HEK293 MP dye -33
COC(=O)c1ccccc1NC(=O)c1cc[n+](C)cc1	none (no result: PHOSPHO1 inh, Hep lipid drop) | CHT activ conf 59.7 | HEK293 MP dye -54.6
CC(=O)c1ccc(-n2ccc(=O)cc2)cc1	none
NS(=O)(=O)c1ccc(NC(=O)c2ccc3nccnc3c2)cc1	CHT PAM 7.5 | CHT activ conf 39 | HEK293 MP dye -27
N#Cc1cc2c(=O)n3ccccc3nc2n(Cc2cccnc2)c1=O	CHT PAM 6.9 (no result: PHOSPHO1 inh, Hep lipid drop) | CHT activ conf 48 | HEK293 MP dye -44
CCOc1cccc2sc(N(CCN(C)C)C(=O)c3ccc4ccccc4c3)nc12	CHT PAM 9.55 | CHT activ conf 25.1 | HEK293 MP dye -78.3
CN(C)c1ccnc2sc3c(SCc4ccc(Cl)cc4)ncnc3c12	none
COc1ccccc1-c1nc2s/c(=C\c3cccs3)c(=O)n2n1	none
NC(=O)c1ccc(NC(=O)CN2CCN(C(=O)c3ccco3)CC2)cc1	none
Cc1cc(NC(=O)c2cc(-c3cccc(OCC(C)C)c3)nc3ccccc23)no1	none

Screens: PubChem BioAssay, several laboratories
